≈ marks a conversion by molar mass, not a printed value. Calls of active or inactive are those of the source. No cut-off for these calls is given here.
How the values were obtained:
Mus musculus [1] = experiment: Immunosuppressive activity in po dosed Balb/c mouse assessed as inhibition of anti-CD3-mediated T-cell activation by measuring IFNgamma release in plasma pretreated for 30 mins followed by anti-CD3 stimulation measured after 180 mins by ELISA; format: functional, organism-based
Outline: (§1)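 Balb/C mice (n=8 per group) were dosed orally with 1, 10 or 100 mpk in 0.1% Tween 80, 0.1% silicone antifoam, 1% methylcellulose (400 cps) vehicle, before anti-CD3 challenge. IFNγ release (pg/ml) was measured over a time course. Percent inhibition is the mean (±SEM) relative to the vehicle-treated positive control.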

Mus musculus [2] = experiment: Unbound AUC (infinity) in Balb/c mouse at 100 mg/kg, po after 1 hr; format: ADME, organism-based; conditions: in vivo
Mus musculus [3] = experiment: Unbound Cmax in Balb/c mouse at 30 mg/kg, po after 1 hr; format: ADME, organism-based; conditions: in vivo
Cytochrome P450 3A4 = Cytochrome P450 3A4 (Homo sapiens, UniProt P08684)
Chain of Cytochrome P450 3A4 (P08684 whole entry): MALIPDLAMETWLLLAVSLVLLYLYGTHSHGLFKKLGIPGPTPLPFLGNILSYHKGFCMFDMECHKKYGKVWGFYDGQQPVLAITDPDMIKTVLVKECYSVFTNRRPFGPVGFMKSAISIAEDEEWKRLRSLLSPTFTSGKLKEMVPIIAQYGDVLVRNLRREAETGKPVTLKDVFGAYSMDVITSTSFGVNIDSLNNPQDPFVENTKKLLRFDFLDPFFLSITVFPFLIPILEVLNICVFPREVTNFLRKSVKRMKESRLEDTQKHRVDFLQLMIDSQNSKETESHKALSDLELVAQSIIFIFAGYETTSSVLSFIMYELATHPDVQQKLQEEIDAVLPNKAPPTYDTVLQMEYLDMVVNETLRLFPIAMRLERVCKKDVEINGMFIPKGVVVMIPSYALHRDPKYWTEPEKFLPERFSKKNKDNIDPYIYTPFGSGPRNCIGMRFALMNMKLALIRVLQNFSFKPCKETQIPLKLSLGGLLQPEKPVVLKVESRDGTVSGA

Salmonella typhimurium [4] = experiment: Genotoxicity in Salmonella typhimurium TA100 up to 1667 ug/plate in presence or absence of liver S9 fraction by Ames test; format: toxicity, organism-based; conditions: salmonella enterica subsp. enterica serovar typhimurium
Outline: (§2)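 Three-strain bacterial miniAMES with TA1537, TA98 and TA100, with and without S9 activation. Top concentrations 500 and 1667 µg.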

in vitro [5] = conditions: human, liver microsomes
Mus musculus [6] = experiment: Unbound Cmax in Balb/c mouse at 100 mg/kg, po after 1 hr; format: ADME, organism-based; conditions: in vivo
Mus musculus [7] = experiment: Unbound AUC (infinity) in Balb/c mouse at 30 mg/kg, po after 1 hr; format: ADME, organism-based; conditions: in vivo
[8] = Apparent clearance in Balb/c mouse at 100 mg/kg, po after 1 hr; format: ADME, organism-based; conditions: in vivo
Mus musculus [9] = experiment: Clearance in Balb/c mouse at 1 mg/kg, iv; format: ADME, organism-based; conditions: in vivo
Outline: (§3)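 Intravenous PK in male Balb/C mice, n=3, at 1 mpk. Vehicle was 30% DMA or 15% NMP, depending on the compound.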

Mus musculus [10] = experiment: Half life in Balb/c mouse at 1 mg/kg, iv; format: ADME, organism-based; conditions: in vivo; outline: as §3
physchem [11] = conditions: pH 7.4 solution
[12] = target: Phosphatidylinositol 4-kinase type 2-alpha (Homo sapiens) (UniProt Q9BTU6); experiment: Inhibition of recombinant human full length GST-tagged PI4K2alpha expressed in insect cells at 10 uM
Chain of Phosphatidylinositol 4-kinase type 2-alpha (Homo sapiens) (Q9BTU6 whole entry): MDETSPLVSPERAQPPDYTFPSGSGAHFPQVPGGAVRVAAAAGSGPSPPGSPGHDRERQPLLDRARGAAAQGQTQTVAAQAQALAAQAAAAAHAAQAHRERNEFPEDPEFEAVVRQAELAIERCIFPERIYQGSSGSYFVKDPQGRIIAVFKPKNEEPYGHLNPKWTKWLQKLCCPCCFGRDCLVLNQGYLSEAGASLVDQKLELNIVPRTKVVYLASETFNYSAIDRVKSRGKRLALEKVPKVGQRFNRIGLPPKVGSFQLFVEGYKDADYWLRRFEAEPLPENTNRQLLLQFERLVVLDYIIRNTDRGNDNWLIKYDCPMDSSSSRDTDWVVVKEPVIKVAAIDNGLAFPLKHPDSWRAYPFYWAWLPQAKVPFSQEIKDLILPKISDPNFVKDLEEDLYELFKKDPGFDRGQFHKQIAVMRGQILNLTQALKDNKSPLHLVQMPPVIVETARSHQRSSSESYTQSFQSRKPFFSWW

Salmonella typhimurium [13] = experiment: Genotoxicity in Salmonella typhimurium TA1537 up to 1667 ug/plate in presence or absence of liver S9 fraction by Ames test; format: toxicity, organism-based; conditions: salmonella enterica subsp. enterica serovar typhimurium; outline: as §2
[14] = Apparent clearance in Balb/c mouse at 30 mg/kg, po after 1 hr; format: ADME, organism-based; conditions: in vivo
[15] = target: Voltage-gated inwardly rectifying potassium channel KCNH2 (Homo sapiens, UniProt Q12809)
Chain of Voltage-gated inwardly rectifying potassium channel KCNH2 (Q12809 whole entry): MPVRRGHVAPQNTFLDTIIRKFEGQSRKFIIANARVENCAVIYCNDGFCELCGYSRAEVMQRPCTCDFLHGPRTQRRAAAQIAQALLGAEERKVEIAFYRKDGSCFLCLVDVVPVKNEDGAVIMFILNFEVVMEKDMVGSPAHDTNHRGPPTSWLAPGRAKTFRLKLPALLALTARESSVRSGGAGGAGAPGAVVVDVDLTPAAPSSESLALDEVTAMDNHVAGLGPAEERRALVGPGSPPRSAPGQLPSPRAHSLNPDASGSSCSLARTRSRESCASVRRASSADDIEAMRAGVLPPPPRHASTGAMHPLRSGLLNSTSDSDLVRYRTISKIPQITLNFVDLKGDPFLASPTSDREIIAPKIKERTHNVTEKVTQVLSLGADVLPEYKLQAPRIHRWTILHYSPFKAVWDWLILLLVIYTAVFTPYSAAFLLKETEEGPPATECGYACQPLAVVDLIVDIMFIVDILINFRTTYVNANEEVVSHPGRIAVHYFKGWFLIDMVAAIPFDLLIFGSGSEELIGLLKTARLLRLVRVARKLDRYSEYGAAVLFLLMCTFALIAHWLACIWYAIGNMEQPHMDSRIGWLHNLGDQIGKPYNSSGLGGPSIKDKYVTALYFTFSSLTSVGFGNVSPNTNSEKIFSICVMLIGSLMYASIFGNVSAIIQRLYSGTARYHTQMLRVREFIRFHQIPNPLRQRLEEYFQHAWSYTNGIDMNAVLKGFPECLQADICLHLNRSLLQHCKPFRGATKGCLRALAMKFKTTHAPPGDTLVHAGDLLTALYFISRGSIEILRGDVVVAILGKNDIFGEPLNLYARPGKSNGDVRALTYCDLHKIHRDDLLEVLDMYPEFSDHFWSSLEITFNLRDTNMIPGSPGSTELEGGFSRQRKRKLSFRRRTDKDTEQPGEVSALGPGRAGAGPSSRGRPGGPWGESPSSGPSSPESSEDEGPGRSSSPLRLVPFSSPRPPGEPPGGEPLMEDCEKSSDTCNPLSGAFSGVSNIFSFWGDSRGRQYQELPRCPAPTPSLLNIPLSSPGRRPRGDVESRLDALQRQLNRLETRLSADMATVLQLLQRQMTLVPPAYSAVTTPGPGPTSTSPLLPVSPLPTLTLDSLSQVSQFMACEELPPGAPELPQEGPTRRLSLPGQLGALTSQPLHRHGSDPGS

Mus musculus [16] = experiment: (§4) Inhibition of allograft rejection in Balb/c mouse heterotopic cardiac transplantation model using C57BL/6 as cardiac donor assessed as long-term graft survival rate by measuring cardiac allograft function by daily palpitation at 100 mg/kg administered via oral gavage as qd for 28 days relative to control; format: functional; conditions: 672 h
Salmonella typhimurium [17] = experiment: Genotoxicity in Salmonella typhimurium TA98 up to 1667 ug/plate in presence or absence of liver S9 fraction by Ames test; format: toxicity, organism-based; conditions: salmonella enterica subsp. enterica serovar typhimurium; outline: as §2
[18] = target: Phosphatidylinositol 4-kinase alpha (Homo sapiens) (UniProt P42356); experiment: Inhibition of PI4K3alpha (unknown origin) at 10 uM
Chain of Phosphatidylinositol 4-kinase alpha (Homo sapiens) (P42356 whole entry, looked up): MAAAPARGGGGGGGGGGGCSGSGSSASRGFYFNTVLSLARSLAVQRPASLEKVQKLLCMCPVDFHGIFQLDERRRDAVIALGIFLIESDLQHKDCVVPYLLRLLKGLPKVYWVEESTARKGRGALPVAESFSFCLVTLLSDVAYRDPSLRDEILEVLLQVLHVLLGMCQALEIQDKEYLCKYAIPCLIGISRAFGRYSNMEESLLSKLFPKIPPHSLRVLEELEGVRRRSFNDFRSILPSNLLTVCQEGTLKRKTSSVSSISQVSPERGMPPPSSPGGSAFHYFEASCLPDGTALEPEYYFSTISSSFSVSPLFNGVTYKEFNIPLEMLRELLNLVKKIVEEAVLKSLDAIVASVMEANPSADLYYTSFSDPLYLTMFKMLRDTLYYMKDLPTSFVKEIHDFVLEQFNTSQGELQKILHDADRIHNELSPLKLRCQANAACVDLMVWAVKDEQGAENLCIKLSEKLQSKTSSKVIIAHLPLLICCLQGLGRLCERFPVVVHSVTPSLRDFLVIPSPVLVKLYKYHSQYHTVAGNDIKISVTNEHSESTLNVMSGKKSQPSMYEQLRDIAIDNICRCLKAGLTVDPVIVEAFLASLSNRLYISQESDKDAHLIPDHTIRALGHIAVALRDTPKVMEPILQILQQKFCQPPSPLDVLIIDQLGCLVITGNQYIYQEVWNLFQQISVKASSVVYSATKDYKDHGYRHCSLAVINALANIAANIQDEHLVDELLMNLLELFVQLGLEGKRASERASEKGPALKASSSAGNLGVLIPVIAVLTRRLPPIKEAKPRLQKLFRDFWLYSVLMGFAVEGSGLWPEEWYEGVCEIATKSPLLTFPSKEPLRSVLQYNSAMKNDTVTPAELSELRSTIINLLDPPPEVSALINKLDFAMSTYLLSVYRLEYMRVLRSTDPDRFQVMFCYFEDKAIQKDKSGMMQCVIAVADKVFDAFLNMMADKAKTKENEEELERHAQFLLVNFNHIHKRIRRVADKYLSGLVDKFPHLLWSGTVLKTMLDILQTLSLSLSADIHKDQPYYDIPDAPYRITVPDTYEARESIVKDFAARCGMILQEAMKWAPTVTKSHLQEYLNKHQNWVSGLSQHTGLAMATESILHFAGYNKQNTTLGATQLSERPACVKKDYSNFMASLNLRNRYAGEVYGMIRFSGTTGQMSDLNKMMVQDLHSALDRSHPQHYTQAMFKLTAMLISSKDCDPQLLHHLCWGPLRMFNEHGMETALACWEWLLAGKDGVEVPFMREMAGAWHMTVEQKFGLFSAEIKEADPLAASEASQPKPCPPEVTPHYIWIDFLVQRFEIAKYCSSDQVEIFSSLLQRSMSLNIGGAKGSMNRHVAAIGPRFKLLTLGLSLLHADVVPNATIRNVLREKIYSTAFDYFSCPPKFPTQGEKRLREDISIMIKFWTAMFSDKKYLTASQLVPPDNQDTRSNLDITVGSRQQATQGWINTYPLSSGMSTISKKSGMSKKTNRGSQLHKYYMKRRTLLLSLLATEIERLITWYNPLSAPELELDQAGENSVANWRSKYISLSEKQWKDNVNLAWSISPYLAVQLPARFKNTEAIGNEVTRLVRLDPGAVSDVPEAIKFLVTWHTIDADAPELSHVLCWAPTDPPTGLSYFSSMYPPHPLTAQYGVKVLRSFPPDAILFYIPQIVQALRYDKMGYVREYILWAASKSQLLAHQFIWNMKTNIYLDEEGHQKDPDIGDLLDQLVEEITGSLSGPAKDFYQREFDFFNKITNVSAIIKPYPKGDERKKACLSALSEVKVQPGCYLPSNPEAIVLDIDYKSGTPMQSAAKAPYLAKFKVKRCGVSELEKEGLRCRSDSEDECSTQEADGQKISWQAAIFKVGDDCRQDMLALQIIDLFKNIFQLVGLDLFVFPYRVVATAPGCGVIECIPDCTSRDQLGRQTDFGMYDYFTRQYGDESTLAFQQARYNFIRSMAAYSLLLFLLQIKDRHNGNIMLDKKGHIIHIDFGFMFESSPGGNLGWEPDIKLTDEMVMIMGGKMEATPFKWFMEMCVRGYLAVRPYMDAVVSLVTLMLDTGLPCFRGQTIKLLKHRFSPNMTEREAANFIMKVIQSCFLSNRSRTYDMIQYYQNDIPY

physchem [19] = conditions: phosphate buffer, pH 7.4
Mus musculus [20] = experiment: Immunosuppressive activity in Balb/c mouse assessed as inhibition of anti-CD3-mediated T-cell activation by measuring IFNgamma release in plasma at 100 mg/kg, po pretreated for 30 mins followed by anti-CD3 stimulation measured after 180 mins by ELISA relative to control; format: functional; outline: as §1
[21] = target: Phosphatidylinositol 4-kinase type 2-beta (Homo sapiens) (UniProt Q8TCG2); experiment: Inhibition of recombinant human full length GST-tagged PI4K2beta expressed in insect cells at 10 uM
Chain of Phosphatidylinositol 4-kinase type 2-beta (Homo sapiens) (Q8TCG2 whole entry): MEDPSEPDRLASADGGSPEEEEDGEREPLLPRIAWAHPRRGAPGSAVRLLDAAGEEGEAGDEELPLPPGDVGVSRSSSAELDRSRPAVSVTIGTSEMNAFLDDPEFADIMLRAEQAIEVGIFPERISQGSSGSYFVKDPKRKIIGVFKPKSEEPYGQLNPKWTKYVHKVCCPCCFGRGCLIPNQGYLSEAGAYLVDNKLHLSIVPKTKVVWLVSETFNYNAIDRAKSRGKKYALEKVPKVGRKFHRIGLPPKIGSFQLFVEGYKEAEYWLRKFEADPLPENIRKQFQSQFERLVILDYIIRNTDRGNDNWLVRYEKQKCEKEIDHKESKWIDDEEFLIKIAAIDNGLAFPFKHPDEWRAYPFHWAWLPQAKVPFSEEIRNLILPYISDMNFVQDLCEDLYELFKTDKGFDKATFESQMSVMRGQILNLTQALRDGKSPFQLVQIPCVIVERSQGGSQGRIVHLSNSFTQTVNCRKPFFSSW

Mus musculus [22] = experiment: as §4, with “measured after treatment withdrawal” for “relative to control”; format: functional, organism-based
[23] = Fraction unbound in mouse blood; format: ADME, tissue-based
Mus musculus [24] = experiment: Unbound Cmax in Balb/c mouse at 10 mg/kg, po after 1 hr; format: ADME, organism-based; conditions: in vivo
Mus musculus [25] = experiment: Volume of distribution at steady state in Balb/c mouse at 1 mg/kg, iv; format: ADME, organism-based; conditions: in vivo; outline: as §3
Mus musculus [26] = experiment: Immunosuppressive activity in OXA-induced Balb/c mouse T-cell dependent model of antibody response assessed as inhibition of IgG1 production in serum at 100 mg/kg, po qd pretreated for 30 mins followed by OXA challenge measured on day 7 post dose by ELISA; format: functional, organism-based
Mus musculus [27] = experiment: Immunosuppressive activity in OXA-induced Balb/c mouse T-cell dependent model of antibody response assessed as inhibition of IgG1 production in serum at 100 mg/kg, po qd pretreated for 30 mins followed by OXA challenge measured on day 14 post dose by ELISA; format: functional, organism-based
Mus musculus [28] = experiment: Unbound AUC in Balb/c mouse at 1 mg/kg, iv; format: ADME, organism-based; conditions: in vivo; outline: as §3
in vitro [29] = conditions: mouse, liver microsomes
Mus musculus [30] = experiment: Immunosuppressive activity in Balb/c mouse assessed as inhibition of anti-CD3-mediated T-cell activation by measuring IFNgamma release in plasma at 10 mg/kg, po pretreated for 30 mins followed by anti-CD3 stimulation measured after 180 mins by ELISA relative to control; format: functional; outline: as §1
Mus musculus [31] = experiment: Unbound AUC (infinity) in Balb/c mouse at 10 mg/kg, po after 1 hr; format: ADME, organism-based; conditions: in vivo
[32] = Unbound Tmax in Balb/c mouse at 10 to 100 mg/kg, po; format: ADME, organism-based; conditions: in vivo, read-out: fTmax
Mus musculus [33] = experiment: Oral bioavailability in Balb/c mouse at 10 mg/kg after 1 hr; format: ADME, organism-based; conditions: in vivo, 1 h
Outline: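 Male Balb/C mice, n=3. Oral dose of 10 mpk as a homogeneous suspension of crystalline solid in 0.1% Tween 80, 0.1% silicone antifoam, 1% methylcellulose (400 cps) in water. I.v. dose of 1 mpk in 30% DMA or 15% NMP, depending on the compound. Bioavailability was extrapolated from the i.v./p.o. experiments.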

Mus musculus [34] = experiment: Immunosuppressive activity in Balb/c mouse assessed as inhibition of anti-CD3-mediated T-cell activation by measuring IFNgamma release in plasma at 1 mg/kg, po pretreated for 30 mins followed by anti-CD3 stimulation measured after 180 mins by ELISA relative to control; format: functional; outline: as §1
[35] = Apparent clearance in Balb/c mouse at 10 mg/kg, po after 1 hr; format: ADME, organism-based; conditions: in vivo

Compound: COc1ccc(NC(=O)N2CCN(c3nc(N)nc4scnc34)CC2)cc1
- inhibition (Mus musculus [1]): Dose-dependent effect
- fAUC (Mus musculus [2]): 3.907 µM·h
- fCmax (Mus musculus [3]): 444 nM
- IC50 (Cytochrome P450 3A4): > 20 µM
- Activity (Salmonella typhimurium [4]): Non-Toxic
- microsomal CLint at 0.75 h, 3 µM (in vitro [5]): 21 µL/min/mg
- fCmax (Mus musculus [6]): 967 nM
- fAUC (Mus musculus [7]): 0.769 µM·h
- CL/F [8]: 86 mL/min/kg
- CL (Mus musculus [9]): Nd(Insoluble)
- t1/2 (Mus musculus [10]): Nd(Insoluble)
- solubility kinetic at 1.5 h (physchem [11]): 85 µM (≈ 32.8 µg/mL)
- inhibition [12]: inactive
- Activity (Salmonella typhimurium [13]): Non-Toxic
- CL/F [14]: 112 mL/min/kg
- IC50 [15]: 28 µM
- survival at 100 mg/kg (Mus musculus [16]): 50%
- Activity (Salmonella typhimurium [17]): Non-Toxic
- inhibition [18]: inactive
- logD at 1.5 h (physchem [19]): 1.85
- inhibition in vivo at 100 mg/kg (Mus musculus [20]): 87.5%
- inhibition [21]: inactive
- inhibition (Mus musculus [22]): Active
- fraction unbound [23]: 0.061
- fCmax (Mus musculus [24]): 154 nM
- Vdss (Mus musculus [25]): Nd(Insoluble)
- inhibition (Mus musculus [26]): Active
- inhibition (Mus musculus [27]): Active
- fAUC (Mus musculus [28]): Nd(Insoluble)
- microsomal CLint at 0.75 h, 3 µM (in vitro [29]): 15 µL/min/mg
- inhibition in vivo at 10 mg/kg (Mus musculus [30]): 54.9%
- fAUC (Mus musculus [31]): 0.332 to 0.333 µM·h
- Tmax [32]: 1 h
- F (Mus musculus [33]): Nd(Insoluble)
- inhibition in vivo at 1 mg/kg (Mus musculus [34]): 24.6%
- CL/F [35]: 80 mL/min/kg
